Assay outcomes deposited in PubChem BioAssay by several laboratories.
Only some compounds are listed: those with a hit (about 2.9% of all), similar ones and a draw of the others.
SENP8 block-1 = SENP8 protease inhibition; purified SENP8, Z-RLRGG-aminoluciferin cleavage, luminescence; Q96LD8; inhibition, % at 10 µM; AID 2540; 330,000 compounds, 1.2% hits; in the data active means inhibition above about 50%
SENP8 block-2 = inhibitors of human SENP8 protease | Q96LD8 | recombinant SENP8, Nedd8 substrate fluorescence | inhibition, % at 20 µM | 360,000 compounds, 0.64% hits; in the data active means inhibition mostly above about 40%, no sharp cut-off; inactive means mostly below about 27%
SENP1 inh = SENP1 (human) catalytic domain inhibition; Q9P0U3; recombinant SENP1 catalytic domain, CyPet-SUMO1-YPet FRET cleavage; inhibition, % at 10 µM; 360,000 compounds, 0.21% hits; AID 624204;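 active means inhibition at least 30% at 10 µM, raw YFP signal under a set limit, fluorescence ratio 0.5 to 1.5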
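system = hSENP1 catalytic domain, recombinant | reagent = SFCypet-SUMO1-SFYpet substrate at 25 nM | doses = one dose per compound, 10 µM, 0.5% DMSO | incubation = enzyme reaction for 50 min at room temperature, dark | measured by = FRET, CFP and YFP emission | controls = no-enzyme low, enzyme-DMSO high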
SENP7 inh = inhibitors of human SENP7 protease | Q9BQF6 | recombinant SENP7, Z-RLRGG-aminoluciferin luminescence, 40 min | inhibition, % at 5 µM | 330,000 compounds, 1.5% hits | AID 434973;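 active means inhibition above about 50% at the single test dose, limit read from the data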
HSP90 inh = HSP90 refolding inhibition in rabbit reticulocyte lysate; luciferase refolding luminescence, 3 h; inhibition, % at 5.6 µM; 290,000 compounds, 0.91% hits;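 active means inhibition above the screen-wide mean plus 3 SD, computed separately per campaign, cut at about 16% in these data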;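 further: inhibitors lower the luminescence because luciferase stays unfolded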
SENP6 block = blocks the human protease SENP6 | Recombinant SENP6 catalytic domain, aminoluciferin luminescence | Q9GZR1 | AID 2599 | 330,000 compounds, 1.8% hits | inhibition, % at 10 µM;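 active means inhibition above about 50% at the single tested dose, limit read from the data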
Target sequence (Q9GZR1 628-1112 limits assumed): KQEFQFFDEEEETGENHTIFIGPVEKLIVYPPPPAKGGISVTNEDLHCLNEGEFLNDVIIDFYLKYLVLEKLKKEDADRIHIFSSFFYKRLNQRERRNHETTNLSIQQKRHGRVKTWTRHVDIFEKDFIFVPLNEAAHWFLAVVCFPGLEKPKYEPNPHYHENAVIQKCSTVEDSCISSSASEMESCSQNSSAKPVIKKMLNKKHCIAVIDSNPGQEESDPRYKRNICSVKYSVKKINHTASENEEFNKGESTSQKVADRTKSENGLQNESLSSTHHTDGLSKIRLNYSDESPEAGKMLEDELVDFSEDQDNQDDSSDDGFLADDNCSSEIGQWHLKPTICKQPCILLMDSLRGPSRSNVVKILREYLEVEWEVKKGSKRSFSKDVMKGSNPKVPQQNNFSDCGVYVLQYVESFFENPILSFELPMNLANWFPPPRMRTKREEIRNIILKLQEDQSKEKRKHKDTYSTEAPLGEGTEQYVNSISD
Hits are given with their value; – = inactive; · = no result given.

SMILES | SENP8 block-1 | SENP8 block-2 | SENP1 inh | SENP7 inh | HSP90 inh | SENP6 block
O=c1c2ccccc2cnn1-c1ccc(Cl)nn1 | – | – | – | – | – | –
CCOC(=O)C1CCCN(C2=C(NS(=O)(=O)c3ccc(Br)cc3)C(=O)c3ccccc3C2=O)C1 (stereo not given) | – | 57.6 | – | – | – | –
Cc1cccc(NC(=O)/C=C/c2ccc(Cl)cc2)n1 | 68.5 | – | – | 86.1 | – | 84.1
CCCOc1ncnc2c1[nH]c1ccc(OC)cc12 | 63.1 | – | – | 80.9 | – | 77.1
CCC(=O)Nc1cccc(-c2cn3cccc(C)c3n2)c1 | – | – | – | – | – | –
CC1CCCN(C2=C(NS(=O)(=O)c3ccc(Br)cc3)C(=O)c3ccccc3C2=O)C1 (stereo not given) | – | – | – | – | – | –
Cc1ccc(N=C2NC(=O)/C(=C/c3cccs3)S2)cc1C | – | – | 36 | – | – | –
Nc1nnnn1/N=C/c1cc(Cl)cc(Cl)c1OCc1ccc(Cl)cc1Cl | – | – | 53 | – | – | –
Cc1cc(/C=C2\SC(=S)N(C)C2=O)c(C)n1-c1ccccc1O | 69.8 | – | – | 76.6 | · | 87.4
COc1cc([N+](=O)[O-])cc(/C=N/NC(=O)c2ccc(C)nc2)c1O | 58 | – | – | 77 | – | 75
COC(=O)c1ccc2nc(-c3ccc(S(C)(=O)=O)cc3)cn2c1 | – | – | – | – | – | –
COc1ccc2ccccc2c1C1CC(=O)N2CN(Cc3ccco3)CSC2=C1C#N (stereo not given) | – | 45.4 | – | – | – | –
CS(=O)(=O)c1ccc(C(=O)OCc2nnc(-c3ccc(Cl)cc3)o2)cc1[N+](=O)[O-] | – | – | – | – | – | –
CC(NC(=O)OCc1ccccc1)C(=O)NCC(=O)NC(Cc1ccc(OC(C)(C)C)cc1)C(=O)OC(C)(C)C (stereo not given) | – | – | – | – | – | –
Nc1nnnn1/N=C/c1ccccc1OCc1ccc(Cl)cc1Cl | – | – | – | – | – | –
CCCCCNc1nc(-c2ccccc2)cs1 | – | · | · | – | – | 63.9
c1ccc(-c2csc(Nc3ncccn3)n2)cc1 | – | – | – | 74.5 | – | –
CC(C)N(Cc1ccccc1)S(=O)(=O)c1cccs1 | – | – | – | – | – | –
COc1cc([N+](=O)[O-])cc(/C=N/NC(=O)c2ccc(NC(=O)c3ccc(C)cc3)cc2)c1O | – | – | – | – | – | –
Oc1ccc(Nc2ncnc3c2oc2ccccc23)cc1 | – | – | – | – | – | –
Cc1cc(C(=O)CSc2nnc(-c3ccccc3)o2)c(C)n1CC1COc2ccccc2O1 (stereo not given) | – | – | – | – | 16 | –
CC1=NN(c2ccccc2)C(=O)/C1=C\c1cc(C)n(-c2ccccc2)c1C | – | 46 | – | – | – | –
CCOC(=O)N1CCN(C(=O)CN(C)S(=O)(=O)c2ccc(OCC)cc2)CC1 | – | – | – | – | – | –
COc1ccc(C(=O)c2c(-c3cccc(C)c3)oc3ccc(N4CCOCC4)cc23)cn1 | – | – | – | – | – | –
CCOc1ccc(N=Cc2c(O)cc(C)oc2=O)cc1 | – | – | – | – | – | –
SMILES | SENP8 block-1 | SENP8 block-2 | SENP1 inh | SENP7 inh | HSP90 inh | SENP6 block
N#C/C(=C(/O)c1ccc2c(c1)OCO2)c1nc2cc(C(F)(F)F)ccc2s1 | 54 | – | – | – | – | –
O=C1C=C(O)c2[nH]c(=O)ccc2C1=O | · | 64 | – | · | · | ·
Nc1nn2c(-c3ccccc3)cc(=O)[nH]c2c1N=Nc1ccc(O)cc1 | – | 63.0 | – | – | – | –
COC(=O)CCN1CCc2cc(N=Nc3ccc([N+](=O)[O-])cc3)ccc21 | – | – | – | 80.0 | – | –
O=S(=O)(NCc1ccc2c(c1)OCO2)c1ccc(F)c(F)c1 | – | – | – | – | – | –
CC1CCN(c2ccc3nnc(CCC(=O)N4CCN(c5ccc(F)cc5)CC4)n3n2)CC1 | – | – | – | – | – | –
COC(=O)/C(N=Nc1cccc(C(F)(F)F)c1)=C(\C)O | – | 49.1 | – | – | – | –
CN(C)c1ccc(NC(=O)c2ccc(COc3cccc(Cl)c3)o2)cc1 | – | – | – | – | – | –
Cc1cccnc1Nc1nc(-c2ccccn2)cs1 | 75.1 | – | – | 76.8 | – | 81.5
Cc1cc(NC(=O)CSc2cn(CCNC(=O)c3ccccc3)c3ccccc23)no1 | – | – | – | – | – | –
